From ChEMBL document CHEMBL1139843, “Novel sulfamide analogs of oleoylethanolamide showing in vivo satiety inducing actions and PPARalpha activation” (J Med Chem, 2007)
Calls of active or inactive are those of the source. The calls are words filed in the database; no cut-off is given here.

Experiments:
[1] = target: T1, Peroxisome proliferator-activated receptor alpha (Homo sapiens, UniProt Q07869); test: Activation of human PPARalpha by GST pull down assay
T1 sequence (Q07869 whole entry): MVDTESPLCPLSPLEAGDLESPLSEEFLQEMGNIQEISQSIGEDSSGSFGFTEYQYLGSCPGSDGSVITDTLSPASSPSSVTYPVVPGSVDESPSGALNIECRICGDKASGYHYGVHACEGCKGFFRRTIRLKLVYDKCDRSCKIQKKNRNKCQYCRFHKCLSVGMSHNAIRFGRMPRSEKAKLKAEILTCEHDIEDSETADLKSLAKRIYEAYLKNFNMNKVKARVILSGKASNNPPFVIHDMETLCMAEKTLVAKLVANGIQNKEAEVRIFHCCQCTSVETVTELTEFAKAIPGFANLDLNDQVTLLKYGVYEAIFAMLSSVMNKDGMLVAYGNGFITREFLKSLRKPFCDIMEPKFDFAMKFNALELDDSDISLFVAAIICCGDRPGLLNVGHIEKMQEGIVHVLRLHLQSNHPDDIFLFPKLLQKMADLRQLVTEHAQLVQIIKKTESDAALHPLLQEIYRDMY
Summary of the method: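 GST or GST-TIF2 Sepharose beads, pre-blocked with 1 µg/µl BSA, incubated with 20 ng in vitro translated [35S]-labeled PPARalpha with or without compound. Unbound translated protein washed off with immunoprecipitation buffer, then bound receptor detected.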

Rattus norvegicus [2] = test: Reduction in body weight of Wistar rat at 1 mg/kg, ip after 8 days; type: functional, organism-based; design: dose 1 mg/kg
Summary of the method: (§1)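 Normal Wistar rats, free-feeding, dosed 1 mg/kg i.p. daily for 8 days at dark-period onset. Compound suspended in Tween 80/saline. Body weight and plasma triglycerides compared with vehicle-treated rats; means ± SEM, n = 3-6, ANOVA.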

Rattus norvegicus [3] = test: Reduction in food intake in obese Zucker rat at 1 mg/kg, ip after 11 days; type: functional, organism-based; design: dose 1 mg/kg
Summary of the method: (§2)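 Genetically obese Zucker (fa/fa) rats, free-feeding, given 1 mg/kg i.p. daily for 11 days at dark-period onset, in Tween 80/saline. Cumulative relative weight gain (g/kg body weight, from day 1) and food intake compared with vehicle; means ± SEM, n = 3-6, ANOVA.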

[4] = target: T2, Peroxisome proliferator-activated receptor alpha (Homo sapiens) (UniProt Q07869); test: Agonist activity at human PPARalpha expressed in MCF7 cells transfected with co-activator TIF2 by luciferase reporter gene assay at 1 uM; type: functional, cell-based
T2 sequence (whole entry): T1 sequence (Q07869 whole entry)
Summary of the method: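 MCF-7 cells grown overnight in phenol red-free DMEM with 5% charcoal-treated FBS. Transfected with DOTAP liposomes carrying human ACO PPRE-luciferase reporter, wild-type hPPARalpha and full-length TIF2. Ligand or DMSO added 4 h after transfection, with medium topped up with charcoal-treated FBS. Cells lysed 16 h later. Luciferase normalized to protein, relative to DMSO-treated cells without overexpression; mean ± SD, n = 3-6.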

Rattus norvegicus [5] = test: Reduction in plasma triglycerides in Wistar rat at 1 mg/kg, ip after 8 days; type: functional, organism-based; design: dose 1 mg/kg; summary of the method: as §1
Rattus norvegicus [6] = test: Reduction in body weight gain in obese Zucker rat at 1 mg/kg, ip after 11 days; type: functional, organism-based; design: dose 1 mg/kg; summary of the method: as §2
Rattus norvegicus [7] = test: Reduction in food intake in Wistar rat at 0.03 to 3 mg/kg, ip

| Compound | EC50 [1] [µM] | Activity [4] | also measured |
| --- | --- | --- | --- |
| CCCCCCCC/C=C\CCCCCCCCNS(=O)(=O)NCCC | 11 | – | – |
| CCCCCCCCCCCCCCCCCCNS(=O)(=O)NCCC | 0.1 | Active | Activity (Rattus norvegicus [2]): Active; Activity (Rattus norvegicus [3]): Active; Activity (Rattus norvegicus [5]): Active; Activity (Rattus norvegicus [6]): Active |
| Cc1cccc(Nc2cc(Cl)nc(SCC(=O)O)n2)c1C | – | Active | – |
| CCCCCCCCCCCCCCCCNS(=O)(=O)NCCC | 21 | – | – |
| CCCCCCCCCCCCCCCCCCNS(N)(=O)=O | > 10000 | inactive | Activity (Rattus norvegicus [7]): Active |
| CCCCCCCC/C=C\CCCCCCCCNS(N)(=O)=O | 0.524 | – | – |
| CCCCCCCCCCCCCCCCNS(N)(=O)=O | > 10000 | – | – |
| CCCCCCCC/C=C\CCCCCCCC(=O)NCCO [OLEOYLETHANOLAMIDE] | 0.11 | Active | – |
